Test results published in article PMC3677025 (Pharmacological research : the official journal of the …, 2012).
Where “and” joins values, the source holds several entries; their conditions need not be identical. Equal entries are not always repeated.

Assays:
EphB1 = test: ELISA, ephrin-B2 AP binding to immobilized EphB1 Fc; conditions: concentrations up to 200 μM
Method in brief: (§1)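 Eph receptor Fc fusions were immobilized at 1 μg/ml in TBST on protein A-coated wells. Diluted ephrin AP fusion supernatant from transiently transfected HEK293 cells was added for 2 h with or without test compound; for IC50 it was at approximately 0.01 nM. Bound AP was read with p-nitrophenylphosphate, minus Fc-only background. IC50 came from a variable-slope log(inhibitor)–response fit, bottom constrained to 0.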

EphA2 [1] = target: T1, EphA2 (Homo sapiens, UniProt P29317); test: Ephrin-A1 Fc-induced EphA2 tyrosine phosphorylation in PC3 cells; format: cell-based; conditions: read-out: IC50, EphA2 tyrosine phosphorylation, 0.25 μg/mL ephrin-A1 Fc, ELISA
Method in brief: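 PC3 cells were serum-starved 1 h, given test compound (final DMSO ≤0.4%) for 15 min, then ephrin-A1 Fc for 20 min with compound still present. Lysis was in modified RIPA with NaF and pervanadate. Lysates were split for phospho and total EphA2 ELISA: anti-EphA2 extracellular capture, anti-phosphotyrosine or anti-cytoplasmic EphA2 detection, ABTS read at A405. IC50 was fitted to values normalized to ephrin-only cells.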

EphA3 = test: ELISA, ephrin-A5 AP binding to immobilized EphA3 Fc; conditions: read-out: IC50, inhibition of ephrin binding to EphA3
Method in brief: as §1

EphA2 [2] = target: T1, EphA2; test: Ephrin-A1 Fc-induced EphA2 phosphorylation in HUVECs; format: cell-based; conditions: at 50 μM
Method in brief: (§2)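 HUVECs were serum-starved 1–2 h and preincubated 15 min with 50 μM test compound (DMSO ≤0.4% final). They were then stimulated 20 min with 0.25 μg/mL ephrin-A1 Fc plus 1.5 μg/mL ephrin-B2 Fc (preclustered with 3-fold anti-Fc), or Fc, with compound present. Lysates were made in modified RIPA with NaF and pervanadate. EphA2 (1 μg antibody) and EphB4 (20 μg antibody) immunoprecipitates were immunoblotted for phosphotyrosine; lysates were probed for receptors and β-actin.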

EphB4 = target: T2, EphB4 (Homo sapiens, UniProt P54760); test: Ephrin-B2 Fc-induced EphB4 phosphorylation in HUVECs; format: cell-based; conditions: at 50 μM
T2 sequence (P54760 16-987): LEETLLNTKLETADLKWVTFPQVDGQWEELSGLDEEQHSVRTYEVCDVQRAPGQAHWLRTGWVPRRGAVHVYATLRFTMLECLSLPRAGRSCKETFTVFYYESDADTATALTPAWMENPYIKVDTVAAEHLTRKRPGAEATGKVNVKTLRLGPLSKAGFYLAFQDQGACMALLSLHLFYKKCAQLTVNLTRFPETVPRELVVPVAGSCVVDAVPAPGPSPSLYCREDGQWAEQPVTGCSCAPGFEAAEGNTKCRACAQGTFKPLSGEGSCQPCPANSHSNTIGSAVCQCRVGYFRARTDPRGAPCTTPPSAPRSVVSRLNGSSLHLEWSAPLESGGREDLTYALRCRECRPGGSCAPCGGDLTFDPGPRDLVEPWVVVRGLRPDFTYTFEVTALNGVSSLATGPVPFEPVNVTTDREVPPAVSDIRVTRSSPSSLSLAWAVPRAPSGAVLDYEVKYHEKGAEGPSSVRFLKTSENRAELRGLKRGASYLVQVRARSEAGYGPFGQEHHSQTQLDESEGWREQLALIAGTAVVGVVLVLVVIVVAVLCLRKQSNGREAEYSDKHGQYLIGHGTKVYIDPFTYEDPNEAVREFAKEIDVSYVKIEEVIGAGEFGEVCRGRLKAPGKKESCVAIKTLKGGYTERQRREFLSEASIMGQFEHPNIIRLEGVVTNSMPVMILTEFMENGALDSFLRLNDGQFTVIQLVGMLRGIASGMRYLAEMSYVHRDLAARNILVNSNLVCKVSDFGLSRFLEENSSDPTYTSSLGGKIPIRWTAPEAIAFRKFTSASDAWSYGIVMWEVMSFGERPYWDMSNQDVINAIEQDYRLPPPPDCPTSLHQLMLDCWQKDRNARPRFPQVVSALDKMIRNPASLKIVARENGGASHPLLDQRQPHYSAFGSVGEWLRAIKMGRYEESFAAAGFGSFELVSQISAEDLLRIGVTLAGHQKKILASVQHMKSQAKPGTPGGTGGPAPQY
Method in brief: as §2

EphA4 [3] = target: T3, EphA4 (Mus musculus, UniProt Q03137); test: EphA4 AP binding to immobilized KYL peptide
Method in brief: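 Biotinylated KYL peptide (biotin on the lysine of a C-terminal GSGSK linker) was captured on streptavidin-coated wells, with coating in borate buffer pH 8.7. Test compound (10 μM in 1% DMSO for screening; varied concentrations for confirmation) was added with ~0.35 nM mouse EphA4 ectodomain–AP from NIH3T3 supernatant in TBST. Bound AP was read at 405 nm with 1 mg/ml p-nitrophenylphosphate in SEAP buffer pH 9.8, minus AP-only background. Percent inhibition was taken relative to no-compound wells.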
Target sequence in this assay (Q03137 20-547 limits assumed): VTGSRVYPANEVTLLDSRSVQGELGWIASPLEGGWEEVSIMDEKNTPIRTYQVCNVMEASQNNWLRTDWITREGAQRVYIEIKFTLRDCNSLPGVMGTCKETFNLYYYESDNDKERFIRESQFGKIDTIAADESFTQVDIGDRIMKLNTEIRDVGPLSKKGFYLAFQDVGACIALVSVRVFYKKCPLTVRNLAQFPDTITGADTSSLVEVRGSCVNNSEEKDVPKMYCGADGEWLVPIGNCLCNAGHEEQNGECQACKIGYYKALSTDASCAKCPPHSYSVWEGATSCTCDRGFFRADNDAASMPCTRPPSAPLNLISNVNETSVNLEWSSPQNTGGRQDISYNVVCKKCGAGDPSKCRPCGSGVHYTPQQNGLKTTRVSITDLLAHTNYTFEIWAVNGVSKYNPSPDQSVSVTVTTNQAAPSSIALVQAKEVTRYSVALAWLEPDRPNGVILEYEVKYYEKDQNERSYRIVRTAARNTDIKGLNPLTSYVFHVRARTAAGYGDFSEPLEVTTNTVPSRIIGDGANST

EphA4 [4] = target: T3, EphA4; test: Ephrin-A5 Fc-induced EphA4 tyrosine phosphorylation in HT22 cells; format: cell-based; conditions: read-out: IC50, EphA4 tyrosine phosphorylation, 0.5 μg/mL ephrin-A5 Fc, ELISA
Method in brief: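 HT22 cells at ~70% confluency were serum-starved 1 h, given test compound (final DMSO ≤0.4%) for 15 min, then ephrin-A5 Fc for 20 min with compound still present. After modified RIPA lysis, phospho and total EphA4 were read by capture ELISA (anti-phosphotyrosine 1:500; cytoplasmic anti-EphA4 1:1,000), with ABTS at A405. Values were normalized to ephrin-only cells; IC50 came from 3–9 measurements.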
Target sequence in this assay (Q03137 20-986): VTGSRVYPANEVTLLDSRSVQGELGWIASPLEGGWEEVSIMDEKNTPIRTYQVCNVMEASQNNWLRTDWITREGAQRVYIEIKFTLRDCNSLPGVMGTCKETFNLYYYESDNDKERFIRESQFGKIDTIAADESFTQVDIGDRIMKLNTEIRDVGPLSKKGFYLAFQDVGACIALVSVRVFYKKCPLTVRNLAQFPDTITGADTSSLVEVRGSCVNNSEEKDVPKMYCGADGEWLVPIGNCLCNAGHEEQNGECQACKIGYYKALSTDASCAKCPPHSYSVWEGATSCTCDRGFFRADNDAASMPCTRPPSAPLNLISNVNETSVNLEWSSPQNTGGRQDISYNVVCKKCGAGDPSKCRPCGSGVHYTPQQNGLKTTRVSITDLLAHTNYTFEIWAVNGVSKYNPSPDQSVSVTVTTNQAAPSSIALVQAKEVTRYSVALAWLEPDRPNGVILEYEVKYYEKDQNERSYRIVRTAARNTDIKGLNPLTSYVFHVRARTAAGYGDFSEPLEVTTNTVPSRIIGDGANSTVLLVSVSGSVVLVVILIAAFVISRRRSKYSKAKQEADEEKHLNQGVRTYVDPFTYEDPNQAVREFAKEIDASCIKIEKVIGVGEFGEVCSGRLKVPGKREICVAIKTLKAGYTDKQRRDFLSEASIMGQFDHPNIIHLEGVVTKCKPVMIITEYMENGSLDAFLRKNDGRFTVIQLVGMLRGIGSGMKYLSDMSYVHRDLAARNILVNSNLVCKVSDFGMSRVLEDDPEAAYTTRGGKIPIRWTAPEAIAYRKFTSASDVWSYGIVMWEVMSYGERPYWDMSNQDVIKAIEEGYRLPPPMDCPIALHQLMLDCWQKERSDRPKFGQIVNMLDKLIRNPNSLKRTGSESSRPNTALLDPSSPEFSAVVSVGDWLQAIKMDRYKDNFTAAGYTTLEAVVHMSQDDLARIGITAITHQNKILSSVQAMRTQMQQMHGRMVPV

HUVECs = test: Capillary-like tube formation assay, HUVECs on Matrigel; format: cell-based, human; conditions: 18 hours
Method in brief: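 HUVECs (2.3 × 10⁴) were seeded on Matrigel-precoated wells in complete HUVEC medium containing test compound or DMSO control and grown for 18 h. Polygons were counted from phase-contrast images, 2–4 pictures from each of 3–6 wells. Counts were compared with DMSO-only wells by one-way ANOVA with Dunnett's post-hoc test.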

EphA4 [5] = target: T3, EphA4; test: ELISA, ephrin-A5 AP binding to immobilized EphA4 Fc
Method in brief: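 Mouse EphA4 Fc was captured at 1 μg/ml on protein A wells. Ephrin-A5 AP (~0.01 nM for IC50) from HEK293 supernatant was added with test compound for 2 h in TBST and read with p-nitrophenylphosphate, minus Fc-only background. For reversibility, compound was incubated 2 h, washed 30 min, then ephrin-A5 AP added for 1 h. For mode of inhibition, ephrin-A5 AP was titrated per compound concentration and fitted one-site; Ki came from KD/Bmax versus inhibitor regression.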
Target sequence in this assay (Q03137 20-547 limits assumed): as the sequence (Q03137 20-547 limits assumed) above

EphA7 = test: ELISA, ephrin-A5 AP binding to immobilized EphA7 Fc

T1 sequence (P29317 24-976): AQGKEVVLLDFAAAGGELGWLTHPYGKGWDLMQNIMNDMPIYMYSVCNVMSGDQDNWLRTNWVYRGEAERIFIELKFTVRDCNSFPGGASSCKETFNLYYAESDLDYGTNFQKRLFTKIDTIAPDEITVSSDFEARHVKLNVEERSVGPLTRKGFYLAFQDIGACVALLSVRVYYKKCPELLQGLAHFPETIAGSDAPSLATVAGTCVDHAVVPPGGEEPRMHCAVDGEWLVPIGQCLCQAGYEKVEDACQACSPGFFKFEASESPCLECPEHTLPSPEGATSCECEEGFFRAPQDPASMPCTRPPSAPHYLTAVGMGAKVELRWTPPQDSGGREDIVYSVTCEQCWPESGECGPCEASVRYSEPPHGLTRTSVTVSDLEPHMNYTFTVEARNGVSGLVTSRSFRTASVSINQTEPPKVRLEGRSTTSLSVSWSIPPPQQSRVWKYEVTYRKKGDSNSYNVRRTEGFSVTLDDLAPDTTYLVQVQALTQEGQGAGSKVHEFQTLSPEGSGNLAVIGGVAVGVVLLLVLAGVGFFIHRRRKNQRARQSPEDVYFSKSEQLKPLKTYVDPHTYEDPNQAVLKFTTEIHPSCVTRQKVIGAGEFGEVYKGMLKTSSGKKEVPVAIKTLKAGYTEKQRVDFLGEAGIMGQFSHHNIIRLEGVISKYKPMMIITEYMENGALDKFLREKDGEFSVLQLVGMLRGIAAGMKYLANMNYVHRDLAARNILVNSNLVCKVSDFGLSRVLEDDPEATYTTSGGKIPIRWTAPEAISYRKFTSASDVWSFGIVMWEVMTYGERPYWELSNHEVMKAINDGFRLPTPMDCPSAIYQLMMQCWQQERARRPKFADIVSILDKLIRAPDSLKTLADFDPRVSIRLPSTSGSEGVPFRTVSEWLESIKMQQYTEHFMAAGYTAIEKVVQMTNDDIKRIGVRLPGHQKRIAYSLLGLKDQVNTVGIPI

## O=C(Oc1cc(O)cc2c1C[C@@H](OC(=O)c1cc(O)c(O)c(O)c1)[C@@H](c1cc(O)c(O)c(O)c1)O2)c1cc(O)c(O)c(O)c1 [epigallocatechin-3,5-digallate]
EphB1
  inhibition of EphB1-ephrin interaction: no inhibition
EphA2 [1]
  IC50: 90 µM and ~90 µM
EphA3
  IC50: < 10 µM
EphA2 [2]
  EphA2 phosphorylation in HUVECs: strongly inhibits
EphB4
  EphB4 phosphorylation in HUVECs: strongly inhibits
EphA4 [3]; read-out: IC50 ± SE EphA4 KYL
  IC50: 1.5 ± 0.13 µM
EphA4 [3]; screen, compounds at 10 μM
  (% Inhib.) EphA4 KYL: 58%
EphA4 [4]
  IC50: 190 µM and ~190 µM
HUVECs; 20 μM to 200 μM
  capillary-like tube formation: dose-dependent inhibitory effect
HUVECs; at 50 μM
  capillary-like tube formation: inhibit
EphA4 [5]; compound washed out before adding ephrin-A5 AP
  reversibility of inhibition of EphA4-ephrin-A5 binding: reversible
EphA4 [5]; read-out: IC50, inhibition of EphA4-ephrin-A5 binding (text)
  IC50: 8 µM
EphA4 [5]; read-out: IC50, inhibition of EphA4-ephrin-A5 binding (text), listed as Epigallocatechin-3,5-digallate
  IC50: < 10 µM
EphA4 [5]; read-out: IC50 ± SE EphA4 ephrin-A5
  IC50: 7.4 ± 1.8 µM
EphA4 [5]; similar Bmax, increasing KD
  mode of inhibition of ephrin-A5 binding to EphA4: competitive inhibitors
EphA7
  inhibition of ephrin binding to EphA7: detectably inhibited, but with lower potency
